ChEMBL document CHEMBL1926556, “Synthesis and biological activities of 2-[(heteroaryl)methyl]imidazolines” (Bioorg Med Chem, 2012)
pEC50, pKi: −log10 of the molar value.

How the values were obtained:
[1] = biological target: T1, Alpha-2A adrenergic receptor (Homo sapiens, UniProt P08913); assay: Agonist activity at human adrenoceptor alpha2A expressed in CHOK1 cells assessed as stimulation of agonist-induced [35S]GTPgammaS binding by scintillation counting; format: functional, cell-based, CHO-K1
T1 sequence (P08913 whole entry): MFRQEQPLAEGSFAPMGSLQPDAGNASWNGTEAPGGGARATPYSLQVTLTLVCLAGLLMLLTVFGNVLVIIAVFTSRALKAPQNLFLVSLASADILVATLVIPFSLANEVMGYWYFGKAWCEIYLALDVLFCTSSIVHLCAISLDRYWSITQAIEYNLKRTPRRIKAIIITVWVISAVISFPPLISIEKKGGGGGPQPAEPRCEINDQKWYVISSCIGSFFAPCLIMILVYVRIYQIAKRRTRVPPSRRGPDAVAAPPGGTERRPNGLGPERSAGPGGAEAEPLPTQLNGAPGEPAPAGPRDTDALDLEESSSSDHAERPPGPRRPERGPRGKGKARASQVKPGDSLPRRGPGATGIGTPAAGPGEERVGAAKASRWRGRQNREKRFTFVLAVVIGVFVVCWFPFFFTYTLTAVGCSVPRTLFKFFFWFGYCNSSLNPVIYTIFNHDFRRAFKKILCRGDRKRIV
Procedure, shortened: (§1)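 Membranes from CHO-K1 cells stably expressing human α2A-adrenoceptor; 5 µg protein incubated with serial dilutions of agonist and 0.1 nM [35S]GTPγS in Tris buffer pH 7.4 with 1 µM GDP, MgCl2, NaCl, 30 min at RT. Filtered and counted by scintillation.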

[2] = biological target: T2, Adrenergic receptor alpha-1 (Rattus norvegicus, UniProt P15823+P23944+P43140); assay: Displacement of [3H]prazosin from adrenoceptor alpha1 in Sprague-Dawley rat brain after 45 mins by scintillation counting
T2 sequence (P15823 whole entry): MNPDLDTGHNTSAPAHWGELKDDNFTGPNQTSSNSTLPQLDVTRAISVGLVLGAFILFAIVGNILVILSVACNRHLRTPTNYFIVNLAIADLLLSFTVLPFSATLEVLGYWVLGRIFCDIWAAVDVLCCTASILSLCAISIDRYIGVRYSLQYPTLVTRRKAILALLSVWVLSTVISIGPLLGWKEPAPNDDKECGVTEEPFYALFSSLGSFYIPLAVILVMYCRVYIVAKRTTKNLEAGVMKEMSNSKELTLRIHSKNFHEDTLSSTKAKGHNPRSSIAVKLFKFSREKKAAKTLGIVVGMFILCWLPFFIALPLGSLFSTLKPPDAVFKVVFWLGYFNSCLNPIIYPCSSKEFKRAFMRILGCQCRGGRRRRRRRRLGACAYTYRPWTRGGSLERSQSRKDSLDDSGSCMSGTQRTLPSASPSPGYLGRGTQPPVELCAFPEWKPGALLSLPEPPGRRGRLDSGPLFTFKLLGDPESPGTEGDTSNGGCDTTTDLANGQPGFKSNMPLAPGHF
T2 sequence (P23944 whole entry): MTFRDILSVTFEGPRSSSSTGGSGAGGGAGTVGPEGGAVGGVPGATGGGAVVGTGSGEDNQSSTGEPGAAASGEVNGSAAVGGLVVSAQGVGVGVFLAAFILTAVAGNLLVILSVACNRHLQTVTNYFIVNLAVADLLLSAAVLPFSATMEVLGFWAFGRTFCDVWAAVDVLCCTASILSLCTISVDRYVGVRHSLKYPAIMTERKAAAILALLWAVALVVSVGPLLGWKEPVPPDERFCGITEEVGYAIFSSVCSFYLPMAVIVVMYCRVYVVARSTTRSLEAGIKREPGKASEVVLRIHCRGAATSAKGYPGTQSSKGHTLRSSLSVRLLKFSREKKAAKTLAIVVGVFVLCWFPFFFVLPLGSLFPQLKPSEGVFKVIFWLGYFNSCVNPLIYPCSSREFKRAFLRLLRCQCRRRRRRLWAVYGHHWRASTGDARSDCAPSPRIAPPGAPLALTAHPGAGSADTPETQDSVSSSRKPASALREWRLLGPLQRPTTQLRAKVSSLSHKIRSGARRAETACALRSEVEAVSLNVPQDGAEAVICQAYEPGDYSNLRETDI
T2 sequence (P43140 whole entry): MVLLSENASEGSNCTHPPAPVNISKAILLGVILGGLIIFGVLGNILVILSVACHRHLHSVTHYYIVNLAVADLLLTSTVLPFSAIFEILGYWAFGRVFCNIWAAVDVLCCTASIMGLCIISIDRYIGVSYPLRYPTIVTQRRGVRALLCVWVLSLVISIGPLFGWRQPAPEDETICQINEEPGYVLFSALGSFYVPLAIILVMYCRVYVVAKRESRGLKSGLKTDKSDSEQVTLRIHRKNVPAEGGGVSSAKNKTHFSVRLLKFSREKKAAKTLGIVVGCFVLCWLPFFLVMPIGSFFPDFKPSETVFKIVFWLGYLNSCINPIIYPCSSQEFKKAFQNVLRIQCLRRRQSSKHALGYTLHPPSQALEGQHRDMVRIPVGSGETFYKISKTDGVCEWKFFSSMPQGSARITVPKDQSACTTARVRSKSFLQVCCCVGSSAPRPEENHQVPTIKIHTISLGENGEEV
Procedure, shortened: (§2)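 Crude P2 membranes from male Sprague–Dawley rat brain (250–280 g), 0.2–0.3 mg protein. Radioligand 1 nM: [3H]2BFI for I2, [3H]prazosin for α1, [3H]RX821002 for α2. Non-specific binding defined by 10 µM BU224 (I2), 10 µM phenylephrine (α1) or 10 µM rauwolscine (α2). 11 concentrations from 0.01 nM to 100 µM, triplicate, 45 min at RT. Filtration and scintillation counting; Ki by Cheng–Prusoff.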

[3] = biological target: T3, Alpha-2A adrenergic receptor (Homo sapiens) (UniProt P08913); assay: Agonist activity at human adrenoceptor alpha2A expressed in CHOK1 cells assessed as stimulation of agonist-induced [35S]GTPgammaS binding by scintillation counting assay relative to noradrenaline; format: functional, cell-based; conditions: CHO-K1
T3 sequence (whole entry): T1 sequence (P08913 whole entry)
Procedure, shortened: as §1, with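 “scintillation. EC50 and intrinsic activity relative to noradrenaline; means from 3 independent experiments.” for “scintillation.”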

[4] = Displacement of [3H]BFI from imidazoline I2 receptor in Sprague-Dawley rat brain membranes after 45 mins by scintillation counting; format: cell membranes, Membrane; procedure, shortened: as §2

Cl.Clc1cccc2cnn(CC3=NCCN3)c12
pEC50 [1]: 4.78 | Ki [2]: 0.0141 µM | Emax [3]: 7.4% | pKi [4]: 6.26

Cl.c1ccc2c(c1)cnn2CC1=NCCN1
pEC50 [1]: 5.35 | Ki [2]: 0.272 µM | Emax [3]: 6.3% | pKi [4]: 4.37

Cc1cccc2cnn(CC3=NCCN3)c12.Cl
pEC50 [1]: 4.76 | Ki [2]: 0.101 µM | Emax [3]: 6.3% | pKi [4]: 5.16
